# Screens deposited in PubChem by Sanford-Burnham Center for Chemical Genomics.
# SENP8 block-1 = human SENP8 protease inhibitors, primary screen, biochemical, fluorescence, Nedd8 protein substrate, uHTS; Sentrin-specific protease 8 (Homo sapiens), Q96LD8; recombinant SENP8; inhibition, % at 20 µM; actives 0.64% (n = 360,000); in the data active = inhibition mostly above about 40%, no sharp cut-off; inactive = mostly below about 27%
# SENP7 block = SENP7 protease inhibitors, primary screen, biochemical, luminescence, uHTS | Sentrin-specific protease 7 (Homo sapiens), Q9BQF6 | recombinant SENP7, Z-RLRGG-aminoluciferin luminescence, 40 min | inhibition, % at 5 µM | actives 1.5% (n = 330,000) | AID 434973, 2010;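 active = inhibition above about 50% at the single test dose, limit read from the data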
# SENP1 inh = human SENP1 catalytic domain inhibitors, primary screen, biochemical, FRET, uHTS; actives 0.21% (n = 360,000); AID 624204, 2012; inhibition, % at 10 µM; Sentrin-specific protease 1 (Homo sapiens), Q9P0U3; recombinant SENP1 catalytic domain, CyPet-SUMO1-YPet FRET cleavage;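 active = inhibition at least 30% at 10 µM, raw YFP signal under a set limit, fluorescence ratio 0.5 to 1.5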
#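 Compound: 10 µM single point, 0.5% DMSO; Test system: hSENP1 catalytic domain, recombinant; Timing: 50 min reaction at room temperature; Technique: FRET, CFP and YFP emission; Control set: no-enzyme wells low, DMSO-plus-enzyme wells high control.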
# SENP8 block-2 = SENP8 protease inhibitors, primary screen, biochemical, luminescence. purified SENP8, Z-RLRGG-aminoluciferin cleavage. inhibition, % at 10 µM. actives 1.2% (n = 330,000); in the data active = inhibition above about 50%
# SENP6 block = SENP6 protease inhibitors, primary screen, biochemical, luminescence, uHTS. Recombinant SENP6 catalytic domain, aminoluciferin luminescence. Sentrin-specific protease 6 (Homo sapiens), Q9GZR1. AID 2599, 2010. inhibition, % at 10 µM. actives 1.8% (n = 330,000);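 active = inhibition above about 50% at the single tested dose, limit read from the data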
# Target sequence (Q9GZR1 628-1112 limits assumed): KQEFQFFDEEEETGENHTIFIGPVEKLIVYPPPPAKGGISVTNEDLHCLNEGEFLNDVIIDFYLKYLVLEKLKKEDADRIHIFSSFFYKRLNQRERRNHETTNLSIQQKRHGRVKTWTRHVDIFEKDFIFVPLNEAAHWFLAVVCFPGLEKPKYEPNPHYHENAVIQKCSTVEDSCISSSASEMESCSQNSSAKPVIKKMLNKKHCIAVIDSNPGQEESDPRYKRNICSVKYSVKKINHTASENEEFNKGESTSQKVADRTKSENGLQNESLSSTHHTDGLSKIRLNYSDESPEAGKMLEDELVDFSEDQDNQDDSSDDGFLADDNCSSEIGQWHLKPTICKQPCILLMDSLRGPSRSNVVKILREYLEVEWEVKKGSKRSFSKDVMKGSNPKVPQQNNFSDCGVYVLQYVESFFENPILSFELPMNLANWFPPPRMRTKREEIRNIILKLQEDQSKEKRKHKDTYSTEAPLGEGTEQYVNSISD
# NRP1-CendR mod = modulators of CendR peptide binding to NRP-1, primary screen, biochemical, fluorescence polarization, uHTS; actives 0.85% (n = 360,000); AID 602438, 2012; FAM-RPARPAR peptide binding to NRP-1; inhibition, % at 25 µM;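 active = inhibition or corrected inhibition above about 18%, plus a signal ratio from 0.5 to 1.5, limit read from the data, passing the limit was not always enough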
# SENP1 inh conf = human SENP1 catalytic domain inhibitors, confirmation, biochemical, FRET endpoint, single concentration; inhibition, % at 10 µM; shares compounds with SENP1 inh; actives 34% (n = 520); AID 651678, 2012; recombinant SENP1, CyPet-SUMO1-YPet FRET cleavage; in the data active = inhibition mostly above about 35%, no sharp cut-off; inactive = mostly below about 32%
# SENP1 kin conf = human SENP1 catalytic domain inhibitors, confirmation, biochemical, kinetic FRET, single concentration | actives 26% (n = 520) | inhibition, % at 10 µM | AID 651690, 2012 | shares compounds with SENP1 inh | recombinant SENP1, CyPet-SUMO1-YPet FRET kinetic cleavage; in the data active = inhibition mostly above about 32%, no sharp cut-off; inactive = mostly below about 29%
# A number is an active result; . = inactive; / = not tested or not shown; ! = not active in a repeat. Rows were chosen to be rich in hits. Some 3.3% of all compounds tested hit in one or more screens of this group.
SMILES,SENP8 block-1,SENP7 block,SENP1 inh,SENP8 block-2,SENP6 block,NRP1-CendR mod,SENP1 inh conf,SENP1 kin conf
CCc1cc2c(N=Nc3c(O)[nH]c4ccccc34)ncnc2s1,.,.,58.7,.,.,.,.,.
COC(=O)[C@]12CCCCC=C1N(Cc1ccco1)C(=O)[C@H](CC(=O)NCCC(C)C)C2,.,/,.,/,/,.,/,/
Cc1ccc(-c2nc3ncccn3c2NC2CCCCC2)o1,.,.,63,.,.,.,54,.
CCOc1ccc(Cn2c3ccc(OC)cc3c3nc4ccccc4nc32)cc1OC,.,.,41.8,.,.,.,67.9,48.4
COc1cc(/C=C2\SC(=S)N(CCC(=O)Nc3ccc(O)cc3)C2=O)cc(OC)c1OC,.,.,.,.,.,.,/,/
COc1ccc2nc3ccccc3nc2c1NC(=O)c1ccc(Br)cc1,.,.,92,.,.,.,105,60
O=C(c1cccs1)N1CCN(Cc2nc(-c3ccccc3)no2)CC1,.,/,.,/,/,.,/,/
Cc1ccc(NC(=O)CNC(=O)c2ccc3c(c2)OCO3)nc1,.,.,.,.,.,.,/,/
CCOc1cc(/C=C2\SC(=O)N=C2N)ccc1O,.,.,31.0,.,.,.,61.1,45.6
CCOc1cc(/C=C2\N=C3CCCCCN3C2=O)ccc1O,.,.,38.8,.,.,.,56.0,50.5
COc1ccc(NC(=O)c2cc(-c3cc(Cl)ccc3OC)n[nH]2)cc1OC,.,/,.,/,/,.,/,/
C1CCN(CC2CCCCN2)CC1 (configuration not stated),.,/,45,/,/,.,.,.
Cn1c(=O)oc2cc(S(=O)(=O)NCc3ccc(C(=O)O)cc3)ccc21,.,.,28.3,.,.,.,.,.
CC(C)C(=O)N(Cc1ccccc1)S(=O)(=O)c1ccc2c(c1)oc(=O)n2C,.,.,42.7,.,.,.,.,.
COc1ccccc1-n1cc(-c2ccc([N+](=O)[O-])cc2)[nH]c1=S,.,.,43,.,.,.,.,.
COCc1nnc(NC(=O)c2cccc(NC(=O)C(C)C)c2)s1,.,.,.,.,.,.,/,/
Cc1ccc(-n2cc(-c3ccc([N+](=O)[O-])cc3)[nH]c2=S)c(C)c1,.,.,63,.,.,.,42,33
COc1cc(/C=C/C(=O)OCC(=O)Nc2ccc(C)cc2[N+](=O)[O-])ccc1O,.,.,38.5,.,.,.,.,.
CCOC(=O)N(C)C[C@@H]1OCc2cnnn2CCCC(=O)N([C@H](C)CO)C[C@H]1C,.,/,.,/,/,.,/,/
COC(=O)Nc1sc2c(c1C(N)=O)CCC(C)C2 (configuration not stated),.,.,41.2,.,.,.,.,.
CCCNC(=O)c1c(O)c2c([nH]c1=O)CCCC2,.,.,.,.,.,.,/,/
O=C(CSc1nnc2ccccn12)Nc1nsc(-c2ccccc2)n1,.,.,.,.,.,.,/,/
CCc1nnc(NC(=O)CCN2C(=O)/C(=C/c3cc(OC)c(OC)c(OC)c3)SC2=S)s1,.,.,48.2,.,.,.,39.2,.
COc1cccc(CNC(=O)C2CSC3(C)CCC(=O)N23)c1 (configuration not stated),.,.,38.5,.,.,.,.,.
O=C1c2ccccc2C(=O)C1c1ccccn1,.,.,.,.,.,.,/,/
SMILES,SENP8 block-1,SENP7 block,SENP1 inh,SENP8 block-2,SENP6 block,NRP1-CendR mod,SENP1 inh conf,SENP1 kin conf
CN(CCc1ccccc1)C(C(=O)Nc1ccc2c(c1)OCCO2)c1ccnc2ccccc12 (configuration not stated),.,/,.,/,/,.,/,/
O=C1CCCC2=C1Sc1ccc(Cl)cc1N2,.,.,72.1,.,.,.,93.3,50.3
CC1=C(C(N)=O)S(=O)(=O)c2ccccc21,.,.,47.0,.,.,.,47.2,.
O=C1c2cc(CO)cc(O)c2C(=O)c2c(O[C@@H]3OC(CO)[C@@H](O)[C@@H](O)[C@@H]3O)cccc21 (some centres not stated),54.0,.,42.6,.,.,.,45.5,.
COc1ccc(C(=O)N2CCOCC2c2cc(C(=O)NCc3ccccc3)no2)cc1 (configuration not stated),.,/,.,/,/,.,/,/
C[C@H]1CN([C@@H](C)CO)S(=O)(=O)c2ccc(C#CC3(O)CCCC3)cc2O[C@@H]1CN(C)C(=O)Cc1cccnc1,.,/,.,/,/,.,/,/
Cc1ccccc1OCCC(=O)N1CCN(S(=O)(=O)c2ccc(Br)cc2)CC1,.,.,.,.,.,.,/,/
COc1ccc2nc3ccccc3nc2c1NC(=O)c1ccc(Cl)cc1,.,.,.,.,.,.,/,/
CC(O)(c1cccnc1)c1nc(-c2ccc3ccccc3c2)cs1 (configuration not stated),.,/,.,/,/,.,/,/
CN1OC[C@@H]2CN(S(=O)(=O)c3cccc4ccccc34)[C@H](c3ccc(-c4ccccc4)cc3)C[C@@H]21,.,/,.,/,/,.,/,/
COc1ccc(Cl)cc1/C=C/c1ccc2cccc(O)c2n1,.,.,.,.,.,.,/,/
O=C(Nc1ccc(Cl)cc1)c1ccc2c(c1)S(=O)(=O)c1ccccc1C2=O,.,.,32.6,.,.,.,.,.
Cc1nn(-c2ccccc2)c2sc(C(=O)O)cc12,.,.,.,.,.,.,/,/
